Experimental data taken from paper PMC10439066 (Drugs in R&D, 2023).

Experiments:
[1] = tested on: adult premenopausal women with endometriosis-related pain symptoms; assay: AKRENDO1 phase IIa trial, liver laboratory parameters; type: in vivo, human
How it was run: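 Over 12 weeks of oral dosing or placebo, ALT, AST, total bilirubin and INR were measured at all visits except visit 2. Baseline was the last value before treatment start (visit 3, otherwise screening). Suspected liver injury was worked up per FDA 2009 DILI guidance. Severity was graded by DILI Expert Working Group criteria and causality by RUCAM. Post-baseline ALT was classed by ULN multiples.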

[2] = molecular target: T1, recombinant human AKR1C2 (Homo sapiens, UniProt P52895); assay: Related enzyme screen; type: biochemical; conditions: preclinical screen
T1 sequence (P52895 1-323): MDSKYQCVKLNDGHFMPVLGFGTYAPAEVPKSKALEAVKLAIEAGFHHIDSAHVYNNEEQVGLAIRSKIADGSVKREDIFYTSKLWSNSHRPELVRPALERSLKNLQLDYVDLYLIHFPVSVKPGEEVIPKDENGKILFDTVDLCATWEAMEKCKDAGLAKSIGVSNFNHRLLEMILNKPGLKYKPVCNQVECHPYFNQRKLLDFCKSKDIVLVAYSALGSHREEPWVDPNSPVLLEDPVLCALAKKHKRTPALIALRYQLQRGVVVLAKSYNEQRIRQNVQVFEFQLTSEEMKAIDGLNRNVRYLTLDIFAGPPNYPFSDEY

[3] = tested on: female monkeys; assay: Repeat-dose in vivo toxicity study, monkey; design: species or system cynomolgus macaque monkeys (Macaca fascicularis); conditions: cynomolgus monkey
[4] = molecular target: T2, human AKR1D1 (Homo sapiens, UniProt P51857); assay: AKR1D1 inhibition, cortisone as model substrate; type: biochemical
T2 sequence (P51857 1-326): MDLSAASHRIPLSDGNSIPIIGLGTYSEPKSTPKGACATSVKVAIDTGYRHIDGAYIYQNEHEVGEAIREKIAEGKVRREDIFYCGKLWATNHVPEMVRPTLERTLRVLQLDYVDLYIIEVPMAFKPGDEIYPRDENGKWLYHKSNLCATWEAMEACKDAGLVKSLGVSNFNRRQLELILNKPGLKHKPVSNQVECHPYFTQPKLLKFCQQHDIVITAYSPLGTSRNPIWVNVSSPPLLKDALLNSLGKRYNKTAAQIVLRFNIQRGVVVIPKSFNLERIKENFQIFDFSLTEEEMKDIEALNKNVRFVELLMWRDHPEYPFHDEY

[5] = 3 mg OD n = 11, largest value per participant
[6] = 3 mg OD n = 11, treatment-emergent
[7] = 10 mg OD n = 31, largest value per participant
[8] = 10 mg OD n = 31, treatment-emergent
[9] = 30 mg BID n = 11, largest value per participant
[10] = 30 mg BID n = 11, treatment-emergent
[11] = 30 mg OD n = 10, largest value per participant
[12] = 30 mg OD n = 10, treatment-emergent
[13] = 60 mg BID n = 27, largest value per participant
[14] = 60 mg BID n = 27, treatment-emergent

SMILES: CN(CCC(=O)O)C(=O)c1ccc2c(c1)CC[C@@H]1[C@@H]2CC[C@]2(C)C(c3cncc(F)c3)=CC[C@@H]12 [BAY1128688]
- ALT > 2 × ULN and ≤3 × ULN [1, 5]: 0 n (%)
- ALT > 3 × ULN and ≤5 × ULN [1, 5]: 0 n (%)
- ALT > 5 × ULN and ≤8 × ULN [1, 5]: 0 n (%)
- ALT > 8 × ULN [1, 5]: 0 n (%)
- AST > 3 × ULN and ≤5 × ULN [1, 5]: 0 n (%)
- AST > 8 × ULN [1, 5]: 0 n (%)
- ALT, total number of participants with > 2 × ULN [1, 6]: 0 n (%)
- AST, total number of participants with > 2 × ULN [1, 6]: 0 n (%)
- Bilirubin in serum > 2 × ULN [1, 6]: 0 n (%)
- ALT > 2 × ULN and ≤3 × ULN [1, 7]: 1 (3.2) n (%)
- ALT > 3 × ULN and ≤5 × ULN [1, 7]: 0 n (%)
- ALT > 5 × ULN and ≤8 × ULN [1, 7]: 0 n (%)
- ALT > 8 × ULN [1, 7]: 0 n (%)
- AST > 3 × ULN and ≤5 × ULN [1, 7]: 0 n (%)
- AST > 8 × ULN [1, 7]: 0 n (%)
- ALT, total number of participants with > 2 × ULN [1, 8]: 1 (3.2) n (%)
- AST, total number of participants with > 2 × ULN [1, 8]: 0 n (%)
- Bilirubin in serum > 2 × ULN [1, 8]: 0 n (%)
- ALT > 2 × ULN and ≤3 × ULN [1, 9]: 0 n (%)
- ALT > 3 × ULN and ≤5 × ULN [1, 9]: 0 n (%)
- ALT > 5 × ULN and ≤8 × ULN [1, 9]: 0 n (%)
- ALT > 8 × ULN [1, 9]: 0 n (%)
- AST > 3 × ULN and ≤5 × ULN [1, 9]: 0 n (%)
- AST > 8 × ULN [1, 9]: 0 n (%)
- ALT, total number of participants with > 2 × ULN [1, 10]: 0 n (%)
- AST, total number of participants with > 2 × ULN [1, 10]: 0 n (%)
- Bilirubin in serum > 2 × ULN [1, 10]: 0 n (%)
- ALT > 2 × ULN and ≤3 × ULN [1, 11]: 0 n (%)
- ALT > 3 × ULN and ≤5 × ULN [1, 11]: 2 (20.0) n (%)
- ALT > 5 × ULN and ≤8 × ULN [1, 11]: 0 n (%)
- ALT > 8 × ULN [1, 11]: 1 (10.0) n (%)
- AST > 3 × ULN and ≤5 × ULN [1, 11]: 0 n (%)
- AST > 8 × ULN [1, 11]: 1 (10.0) n (%)
- ALT, total number of participants with > 2 × ULN [1, 12]: 3 (30.0) n (%)
- AST, total number of participants with > 2 × ULN [1, 12]: 1 (10.0) n (%)
- Bilirubin in serum > 2 × ULN [1, 12]: 1 (10.0) n (%)
- ALT > 2 × ULN and ≤3 × ULN [1, 13]: 1 (3.7) n (%)
- ALT > 3 × ULN and ≤5 × ULN [1, 13]: 3 (11.1) n (%)
- ALT > 5 × ULN and ≤8 × ULN [1, 13]: 1 (3.7) n (%)
- ALT > 8 × ULN [1, 13]: 1 (3.7) n (%)
- AST > 3 × ULN and ≤5 × ULN [1, 13]: 2 (7.4) n (%)
- AST > 8 × ULN [1, 13]: 1 (3.7) n (%)
- ALT, total number of participants with > 2 × ULN [1, 14]: 6 (22.2) n (%)
- AST, total number of participants with > 2 × ULN [1, 14]: 3 (11.1) n (%)
- Bilirubin in serum > 2 × ULN [1, 14]: 2 (7.4) n (%)
- Dose-dependency of increase in liver transaminases up to liver injury ([1]; AKRENDO1): Risk increased with dose, but extent of ALT increase/liver injury not directly correlated with exposure
- Dose-dependency of isolated increase in serum bilirubin ([1]; AKRENDO1): Directly correlated with exposure
- Timing of increase in liver transaminases up to liver injury ([1]; AKRENDO1): >8 weeks of exposure to BAY1128688
- time to restoration of normal ALT levels ([1]; after end of treatment): up to 3 months
- participants with ALT increase > 5 × ULN ([1]; all dose groups): Three
- participants with increased ALT > 3 × ULN ([1]; all dose groups, 90 exposed): eight
- hepatotoxicity (elevations in serum ALT) ([1]; at around 12 weeks of treatment): Dose-/exposure-dependent hepatotoxicity was observed
- activity against related enzyme [2]: no relevant activity
- Increase in liver transaminases in animal toxicology study [3]: Not observed in cynomolgus monkey animal toxicology study with BAY1128688
- Isolated increase in serum bilirubin in animal toxicology study [3]: Observed in cynomolgus monkey animal toxicology study with BAY1128688
- inhibition of human AKR1D1 activity ([4]; 100 µM, cortisone as model substrate, Bayer AG, data on file): 11%
- activity against related enzyme ([4]; preclinical screen): no relevant activity
